Experimental data gathered from unrelated publications.
Protocols differ between the studies behind these lines.
Cell line: HepG2
Observed: cell growth or viability

For `COc1cc2ncnc(Nc3ccc(F)c(Cl)c3)c2cc1NC(=O)N/N=C/CN1CCN(C)CC1`, the IC50 was 2.23 µM (MTT; 72 h).
`c1cnc2c(c1)ccc1cccnc12` has an IC50 of over 50 µM (MTT; 48 h).
For `Cc1ccc2nc(-c3cccc(O)c3)[nH]c2c1`, the IC50 was 95.3 µM (MTT; 48 h).
For `COc1ccc(NC(=O)NNC(=O)c2cccc(Nc3nccc(-c4cccnc4)n3)c2)c(OC)c1`, the IC50 was over 40 µM (MTT; 24 h).
With `O=c1[nH]cc(F)c(=O)[nH]1` the IC50 was 21.4 µM (WST-1; 48 h).
`COc1cccc2c1C(=O)c1c(O)c3c(c(O)c1C2=O)C[C@@](O)(C(=O)CO)C[C@@H]3O[C@H]1C[C@H](N)[C@H](O)[C@H](C)O1` gave an IC50 of 3.6 µM (MTT; 24 h).
`Nc1nc(-c2ccc(NC(=O)Nc3cc(Br)cc(Br)c3)cc2)c[nH]1` has an IC50 of 47.6 µM (XTT; 24 h).
`C[C@H]1O[C@@H](n2cc(F)c(=O)[nH]c2=O)[C@H](O)[C@@H]1O` has an IC50 of over 50 µM (CCK-8; 48 h).
`CCCCc1ccc2[nH]c(NC(=O)OC)nc2c1` has an IC50 of 0.044 µM (CCK-8; 72 h).
`Clc1ccc(-c2nc3ccccc3[nH]2)c(Cl)c1` has an IC50 of 37.5 µM (MTT; 48 h).
`O=C(NNC(=O)c1ccc(Nc2nccc(-c3ccccn3)n2)cc1)NC1CCCC1` gave an IC50 of over 40 µM (MTT).
`Oc1ncnc2cc(Nc3nc(-c4ccc(F)cc4)cs3)ccc12` gave an IC50 of 7.92 µM (MTT).
For `COC(=O)CN=c1scc(-c2ccccc2)n1-c1ccccc1[N+](=O)[O-]`, the IC50 was 15.4 µM (MTT).
With `OCc1ccc2c(c1C#Cc1ccc(O)cc1)C(c1ccc(O)cc1)(c1ccc(O)cc1)c1cc(O)ccc1-2` the IC50 was over 50 µM (MTT; 48 h).
`C#Cc1cccc(Nc2ncnc3cc(OCCOC)c(OCCOC)cc23)c1` gave an IC50 of 6.83 µM (MTT).
`Cc1ccc2nc(-c3ccncc3)[nH]c2c1` has an IC50 of 52.6 µM (MTT; 48 h).
With `O=c1c(O)c(-c2ccc(O)cc2)oc2cc(O)cc(O)c12` the IC50 was 34.4 µM (WST-1; 48 h).
The IC50 of `CC(=O)O[C@@]12CO[C@@H]1C[C@H](O)[C@@]1(C)C(=O)[C@H](O)C3=C(C)[C@@H](OC(=O)[C@H](O)[C@@H](NC(=O)OC(C)(C)C)c4ccccc4)C[C@@](O)([C@@H](OC(=O)c4ccccc4)[C@H]21)C3(C)C` is reported as 0.11 µM (CCK-8; 72 h).
For `COc1cc2ncnc(Nc3ccc(F)c(Cl)c3)c2cc1NC(=O)N/N=C/c1cccn1CCCN(C)C`, the IC50 was 0.05 µM (MTT; 72 h).
`CC1=C(O)C(=O)C=C2C1=CC=C1[C@@]2(C)CC[C@@]2(C)[C@@H]3C[C@](C)(C(=O)OCCCOc4ccccc4)CC[C@]3(C)CC[C@]12C` has an IC50 of 3.04 µM (MTT; 48 h).
For `Cc1ccc(-c2cc(-c3ccc4oc(=O)cc(C)c4c3O)nc(N)n2)cc1`, the IC50 was over 128 µg/mL (MTT; 72 h).
`O=C(N/N=C/CN1CCOCC1)Nc1cc2c(Nc3ccc(F)c(Cl)c3)ncnc2cc1O[C@H]1CCOC1` has an IC50 of 3.26 µM (MTT; 72 h).
`Cc1ccc(NC(=O)NNC(=O)c2ccc(Nc3nccc(-c4cccnc4)n3)cc2)cc1` has an IC50 of over 40 µM (MTT; 24 h).
`c1ccc(-c2ccccn2)nc1` has an IC50 of over 50 µM (MTT; 48 h).
`CCN(CC)C/C=N/NC(=O)Nc1cc2c(Nc3ccc(F)c(Cl)c3)ncnc2cc1O[C@H]1CCOC1` has an IC50 of 2.38 µM (MTT; 72 h).
The IC50 of `COCCCOC(=O)[C@]1(C)CC[C@]2(C)CC[C@]3(C)C4=CC=C5C(=CC(=O)C(O)=C5C)[C@]4(C)CC[C@@]3(C)[C@@H]2C1` is reported as 0.94 µM (MTT; 48 h).
The IC50 of `CN(C)c1ccc(-c2nc3ccccc3[nH]2)cc1` is reported as 37.5 µM (MTT; 48 h).
`COc1cc(/C=C/C(=O)c2ccc(NC(=O)c3ccccc3CN3C(=O)c4ccccc4C3=O)cc2)cc(OC)c1OC` gave an IC50 of 1.62 µM (MTT; 72 h).
`Cl.Oc1cccc2c1[nH]c1c(C3=CC4(O)CC/C=C\CCCCN5CCC3C3(CC6/C=C\CCCCN6C43)C5)nccc12` (single isomer, unassigned; (+)) gave an IC50 of 1.5 µg/mL (neutral red; 48 h).
`COc1ccc(Nc2nc(-n3nc(C)cc3C)nc(-n3nc(C)cc3C)n2)cc1` gave an IC50 of 5.42 µM (MTT; 72 h).
For `CC1=C(O)C(=O)C=C2C1=CC=C1[C@@]2(C)CC[C@@]2(C)[C@@H]3C[C@](C)(C(=O)OCCCn4ccc5ccccc54)CC[C@]3(C)CC[C@]12C`, the IC50 was over 100 µM (MTT; 48 h).
`Oc1ccc(Br)cc1-c1nc2ccccc2[nH]1` has an IC50 of 8.94 µM (MTT; 48 h).
For `COc1cc2ncnc(Nc3ccc(F)c(Cl)c3)c2cc1NC(=O)N/N=C/c1cccn1CCCN1CCCCC1`, the IC50 was 0.31 µM (MTT; 72 h).
With `O=[N+]([O-])c1cccc(-c2nc3ccccc3[nH]2)c1` the IC50 was 39 µM (MTT; 48 h).
The IC50 of `Oc1ncnc2cc(Nc3nc(-c4ccc(Cl)cc4)cs3)ccc12` is reported as 9.36 µM (MTT).
`COc1cc2ncnc(Nc3ccc(F)c(Cl)c3)c2cc1NC(=O)N/N=C/CN1CCCC1` gave an IC50 of 2.48 µM (MTT; 72 h).
`Cc1cc(=O)oc2ccc(-c3cc(-c4cccs4)nc(N)n3)c(O)c12` gave an IC50 of over 128 µg/mL (MTT; 72 h).
`Oc1ccccc1-c1nc2ccccc2[nH]1` has an IC50 of 68.3 µM (MTT; 48 h).
`COc1cc2ncnc(Nc3ccc(F)c(Cl)c3)c2cc1NC(=O)N/N=C/c1cccn1CCCN1CCN(C)CC1` gave an IC50 of 0.08 µM (MTT; 72 h).
For `CC1(C)CC[C@]2(C)CC[C@]3(C)C(=CC[C@@H]4[C@@]5(C)CC[C@H](O)C(C)(C)[C@@H]5CC[C@]43C)[C@@H]2C1`, the IC50 was 82.8 µM (WST-1; 48 h).
The IC50 of `CN(C)CCn1cccc1/C=N/NC(=O)Nc1cc2c(Nc3ccc(F)c(Cl)c3)ncnc2cc1O[C@H]1CCOC1` is reported as 0.04 µM (MTT; 72 h).
`COc1cc2c(Nc3ccc(NC(=O)c4ccccc4)cc3)ncnc2cc1OCCCN1CCOCC1` has an IC50 of 0.6 µM (MTS; 72 h).
With `O=C(NCCc1ccccc1)NNC(=O)c1ccc(Nc2nccc(-c3cccnc3)n2)cc1` the IC50 was 5.48 µM (MTT).
The IC50 of `CC1(C)CC[C@]2(C(=O)O)CC[C@]3(C)C(=CC[C@@H]4[C@@]5(C)CC[C@H](O)C(C)(C)[C@@H]5CC[C@]43C)[C@@H]2C1` is reported as over 100 µM (MTT; 48 h).
The IC50 of `Cc1ccc2nc(-c3ccc([N+](=O)[O-])cc3)n(Cc3ccccc3)c2c1` is reported as 6.74 µM (MTT).
For `CC1=C(O)C(=O)C=C2C1=CC=C1[C@@]2(C)CC[C@@]2(C)[C@@H]3C[C@](C)(C(=O)OCCCCCCCO)CC[C@]3(C)CC[C@]12C`, the IC50 was 7.21 µM (MTT; 48 h).
`Clc1ccnc2c1ccc1c(Cl)ccnc12` gave an IC50 of over 50 µM (MTT; 48 h).
`Cc1ccc(-c2csc(Nc3ccc4c(O)ncnc4c3)n2)cc1` gave an IC50 of 12.6 µM (MTT).
